Screens from PubChem.
DYRK1A inh – inhibitors of rat Dyrk1A kinase | inhibition, % at 12.5 µM | Q63470 | 310,000 tested, 0.43% active | ADP-Glo luminescence, NFATc1 peptide;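 note: plate controls were vehicle with enzyme for no effect and no enzyme for full effect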
dFosB activator – enhances mouse delta FosB homodimer DNA binding. 340,000 tested, 0.99% active. AID 493131. P13346. activation, % at 25 µM. purified delta FosB, TAMRA-CDK5 oligo fluorescence polarization; percent of positive-control signal above neutral wells;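 active = mean activation above about 17%, with every replicate also reaching it, limit read from the data, passing the limit was not always enough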
SR-BI DiI inh – inhibitors of mouse SR-BI mediated HDL lipid uptake; Q61009; ldlA[mSR-BI] CHO cells, DiI-HDL uptake fluorescence, 3 h; inhibition, % at 12.5 µM; 320,000 tested, 0.96% active; AID 488896;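 active = mean replicate inhibition of at least 70% and a set share of replicates each scoring 70 or more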;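 note: 0% = median of neutral control wells and 100% = median of positive control wells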
NSD2 HMT inh – NSD2 (human) methyltransferase inhibition. O96028. NSD2 peptide methylation, AlphaScreen, 120 min. inhibition, % at 12.5 µM. 310,000 tested, 0.54% active. AID 743445
SR-BI DiI-HDL act – SR-BI HDL lipid transfer activation; 320,000 tested, 0.096% active; AID 504775; CHO ldlA[mSR-BI] cells, DiI-HDL uptake fluorescence, 3 h; 100 = double the neutral-control signal; activation, % at 12.5 µM;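 active = mean replicate activation of at least 60% and every replicate at or above 60%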;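 note: 0% = median plate neutral-control signal and 100% = twice that signal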
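material = CHO ldlA[mSR-BI] cells | medium = Ham's F12 with 0.5% BSA, HEPES 25 mM, pH 7.4 | reagent = fluorescent DiI-HDL, 10 µg/mL final | compound dosing = single-point compound dose | incubation = 3 h, 37 °C | measured by = bottom-read fluorescence, 550/595 nm | measure = HDL uptake via cellular fluorescence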
CDK5 inh – inhibitors of human CDK5/p35 kinase | Recombinant CDK5/p35, ADP-Glo luminescence, 60 min | inhibition, % at 10 µM | 330,000 tested, 0.01% active | AID 488839;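 active = highest replicate inhibition of at least 50% and at least 75% of replicates reaching 50%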;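 note: plate controls were DMSO neutral control for no effect and GW8510 at 10 µM for full effect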
Dyrk1A artifact – interferes with ADP-Glo luciferase readout without Dyrk1A. shares compounds with DYRK1A inh. ADP-Glo luciferase artifact assay, no Dyrk1A, luminescence. AC50, µM (highest dose often 12 µM), inactives show top-dose activity change, negative = inhibition. 1,300 tested, under 10 active;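 active = fitted half-maximal dose AC50 no more than ten times the top valid tested dose, with luminescence dropping as dose rises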
Starred values were filed as active, the others as inactive; / = no result given. This is a sample that favours compounds with a hit; in the whole collection about 2.5% have one here. Cut-off read from the data, not from the text of the source, unless noted: active = inhibition above about 50%; inactive = the rest.

SMILES	DYRK1A inh	dFosB activator	SR-BI DiI inh	NSD2 HMT inh	SR-BI DiI-HDL act	CDK5 inh	Dyrk1A artifact
COc1ccc2[nH]c(C(=O)N/N=C/c3ccccc3OC)cc2c1	63.4*	-10.8	/	1.4	/	1.5	9.8%
CCc1ncc(/C=C2\C(=O)Nc3ccccc32)[nH]1	56.6*	-2.9	4.4	-1.3	-4.4	11.2	6.5%
COc1ccc(OC)c(NC(=O)CSc2nnnn2-c2ccc3c(c2)OCO3)c1	/	0.6	-15.1	/	15.1	3.6	/
COc1ccccc1CN1C(=O)CNC1=S	6.2	4.3	-4.9	2.0	4.9	1.4	/
COC(=O)c1cc(COC(=O)c2nc3nc(C)cc(C)n3n2)oc1C	3.6	-0.2	-10.3	2.5	10.3	-0.6	/
O=C(O)CC(Cc1ccc(Cl)cc1)C(=O)Nc1ccccc1 (stereo unspecified)	/	-2.9	-7.3	-1.7	7.3	0.5	/
O=S(=O)(O)c1cccc(N=Nc2c(O)ccc3ccccc23)c1	74.2*	-7.5	-25.6	24.7	25.6	45.2	9.7%
Cc1cccc(C(=O)N2CCC(C)(C(=O)NS(=O)(=O)C3CC3)C2)c1C (stereo unspecified)	/	/	/	-1.8	/	/	/
COc1cc(/C=C2\Oc3cc(O)ccc3C2=O)ccc1O	92.5*	-10.0	-18.9	/	19.0	23.3	8.4%
COc1ccc(/C=C/c2nc(N)nc(-c3ccccc3O)n2)cc1OC	-3.4	10.4	49.7	-1.5	-49.7	-1.5	/
Cc1cc(C)c(S(=O)(=O)/N=C2\C=C(Nc3ccc(C(=O)O)cc3)C(=O)c3ccccc32)c(C)c1	69.1*	-16.7	19.8	/	-19.8	4.2	6.7%
O=C(CC(SCCO)c1ccc2c(c1)OCO2)c1ccco1 (stereo unspecified)	83.7*	2.9	49.0	13.2	-49.0	1.8	8.5%
CC(=O)N(/N=C1\Sc2ccccc2C1=O)c1ccc(C)cc1C	/	-3.0	19.8	0.4	-19.8	-0.2	/
COc1ccc(-c2ccc(=O)n(Cc3cccc([N+](=O)[O-])c3)n2)cc1	64.0*	-14.8	/	2.3	/	-2.5	7.5%
O=C(NCCc1ccccc1)C1=COCCO1	-3.8	-3.7	-10.0	-0.4	10.0	-2.4	/
Cc1cccc(CCNC(=O)C2CCCN(S(=O)(=O)c3cccc4nsnc34)C2)c1 (stereo unspecified)	4.6	-3.7	24.8	-7.3	-24.8	-1.0	/
O=C1c2ccccc2C(=O)c2c1ccc(O)c2O	59.7*	-19.4	-11.9	/	11.9	2.9	7.0%
O=C(CSc1nnc(-c2ccccc2)n1-c1ccccc1)NN=Cc1ccc(-c2ccccc2)cc1	/	/	/	-1.7	/	/	/
Cc1ccccc1C(=O)NNC(=O)CCCCC(=O)NNC(=O)c1ccccc1C	65.8*	3.1	-0.6	2.4	0.6	-1.2	12.3%
CC1=C(C(=O)OCc2ccc3c(c2)OCO3)C(c2ccccc2)NC(=O)N1 (stereo unspecified)	77.5*	-4.4	50.5	-2.1	-50.5	3.9	7.5%
CC(C)(C)c1ccc(C(=O)N2CCC2(C)C(=O)NS(=O)(=O)c2ccc(C#N)cc2)cc1 (stereo unspecified)	/	/	/	-1.5	/	/	/
COc1cc(OC)c(C(=O)Nc2ccc3ccccc3c2)cc1OC	11.1	-2.9	25.8	/	-25.8	-3.1	/
Oc1ccc(/C=N/n2c(-c3ccccc3)n[nH]c2=S)cc1	55.2*	1.3	4.6	-1.3	-4.6	6.9	8.6%
O=C(c1ccc(F)cc1)c1c[nH]c(C(=O)NCC2CCCO2)c1 (stereo unspecified)	/	/	/	4.4	/	/	/
COc1ccc(CCNC(=O)Cc2ccc(NC3=NC4CS(=O)(=O)CC4S3)cc2)c(OC)c1 (stereo unspecified)	2.6	7.4	-50.4	/	50.4	1.5	/
SMILES	DYRK1A inh	dFosB activator	SR-BI DiI inh	NSD2 HMT inh	SR-BI DiI-HDL act	CDK5 inh	Dyrk1A artifact
O=C(CN1CCOCC1)Nc1nc2ccc(F)cc2s1	50.7*	1.0	10.9	-0.5	-10.9	-0.6	10.6%
CCOC(=O)c1cnc2ccc(C)cc2c1Nc1ccc(N2CCOCC2)cc1	60.8*	-3.6	19.5	-8.6	-19.5	6.3	8.3%
O=C1/C(=C/c2ccc(O)c(O)c2)Oc2cc(O)ccc21	68.4*	-4.0	-0.1	/	0.1	5.4	8.9%
O=C(Nc1ccc(N2CCCCC2)cc1)c1ccc(F)cc1F	-4.5	-2.3	11.4	-0.6	-11.4	-1.4	/
CCCCN(C)c1nc(C)nc2c1nnn2Cc1ccccc1	/	/	/	-5.5	/	/	/
COc1ccc2c(c1)CCc1c-2n[nH]c1C(=O)O	58.6*	-3.8	-2.1	-0.1	2.1	-1.3	14.0%
CC(=O)n1c(-c2ccccc2)c(CO)c2ccccc21	37.5	1.7	16.6	/	-16.6	1.0	/
O=C(CN1CCN(S(=O)(=O)c2ccccc2Cl)CC1)NCC1(N2CCOCC2)CCCCC1	-5.1	-9.8	-21.4	33.7	21.4	0.8	/
CN(C)/C=N/c1nc(-c2ccc3c(c2)OCO3)cs1	76.8*	-0.1	19.3	-31.0	-19.3	0.2	6.4%
Cc1cc(NC(=O)c2ccco2)sc1C	-1.1	-3.6	-2.6	1.5	2.6	2.1	/
CC(=O)Nc1nc(-c2ccc3c(c2)OCO3)cs1	57.5*	-2.9	/	/	/	1.0	10.3%
COc1ccc(S(=O)(=O)N2CCCCCC2)cc1C(=O)OCc1cccc(OC)c1OC	-5.7	-12.6	31.1	-3.5	-31.1	1.4	/
COc1ccc2[nH]c(C(=O)N/N=C/c3ccc(OC)c(O)c3)cc2c1	63.3*	-10.3	21.1	-2.6	-21.1	-2.5	9.3%
COc1ccc(N2Nc3n[nH]c(N)c3N2)cc1	61.2*	-7.0	3.7	6.1	-3.7	1.7	9.7%
COC(=O)CSc1nc(N)c(C#N)c(C(C)C)c1C#N	50.1*	-0.7	-16.3	0.4	16.3	-3.0	8.8%
N#Cc1c(=O)c2nc(NCCCO)ncc2n2c(=O)c3ccccc3[nH]c12	55.6*	-4.7	-7.8	7.2	7.8	2.2	8.5%
C/C(=N/NC(=O)c1ccc(Br)s1)c1cccnc1	51.5*	-21.9	3.9	5.7	-3.9	4.2	6.8%
COc1ccccc1NOC(=O)CCOc1ccccc1	/	-3.6	12.9	-6.5	-12.9	-1.3	/
Nc1c(C(=O)O)ccc2c1C(=O)c1ccccc1C2=O	88.4*	-11.9	-16.2	19.5	16.2	4.5	7.5%
O=c1cc(-c2ccc(O)c(O)c2)oc2cc(O[C@@H]3O[C@H](CO)[C@@H](O)[C@H](O)[C@H]3O)cc(O)c12	60.2*	18.7*	-34.9	/	34.9	2.9	9.3%
COc1ccc(OCC(=O)Nc2cc(-c3nn(C)c(=O)c4ccccc34)ccc2OC)cc1	-2.7	-13.5	53.2	-2.9	-53.2	-0.4	/
CCOC(=O)C1=C(COC(=O)CCC(=O)c2ccc(C)cc2)NC(=O)NC1C (stereo unspecified)	1.8	-6.5	-12.1	-1.0	12.1	0.7	/
COc1ccccc1N1C(=O)c2ccccc2NC1c1ccncc1 (stereo unspecified)	-5.1	3.8	15.6	0.0	-15.6	-0.9	/
